Assays:
Plasmodium falciparum [1] = experiment: Antiplasmodial activity against chloroquine-sensitive Plasmodium falciparum FCA 20 Ghana by [3H]hypoxanthine uptake; format: functional, organism-based
Outline: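 Asexual erythrocytic stages kept in continuous in vitro culture (Trager and Jensen method). Eight 4-fold dilutions per sample, final concentrations 20 μg/mL down to 0.0012 μg/mL, each tested in duplicate. Growth read as [³H]hypoxanthine incorporation (Desjardins method, Mirovsky modification). Results given as mean ± standard deviation; differences assessed by Student's t-test, p ≤ 0.05.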

Plasmodium falciparum [2] = experiment: Antiplasmodial activity against chloroquine-resistant Plasmodium falciparum W2 Indochina by [3H]hypoxanthine uptake; format: functional, organism-based
Outline: (§1)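 Continuous asexual erythrocytic P. falciparum culture (Trager and Jensen). Samples tested as eight 4-fold dilutions, final 20 µg/mL down to 0.0012 µg/mL, in duplicate. Growth read by [3H]hypoxanthine incorporation (Desjardins method, Mirovsky modification). IC50 given as mean ± standard deviation. Differences were tested by Student's t-test at p ≤ 0.05.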

Plasmodium falciparum [3] = experiment: Antiplasmodial activity against chloroquine-sensitive Plasmodium falciparum F32-Tanzania by [3H]hypoxanthine uptake; format: functional, organism-based
Outline: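 Asexual erythrocytic stages kept in continuous in vitro culture (Trager and Jensen method). Eight 4-fold dilutions per sample, final concentrations 20 μg/mL down to 0.0012 μg/mL, each tested in duplicate. Growth read as [³H]hypoxanthine incorporation (Desjardins method, Mirovsky modification).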

Plasmodium falciparum [4] = experiment: Antiplasmodial activity against chloroquine-resistant Plasmodium falciparum PFB Brazil by [3H]hypoxanthine uptake; format: functional, organism-based; outline: as §1
KB = experiment: Cytotoxicity against human KB cells by WST1 assay; format: cell-based
Outline: (§2)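 Cells grown as in earlier work and exposed to samples in 96-well microplates. Viability read by colorimetric assay with the tetrazolium salt WST-1. Emetine and usambarensine base run as reference compounds. Results given as IC50 in μM.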

[5] = Cytotoxicity against human WI38 cells by WST1 assay; format: cell-based; conditions: WI-38; outline: as §2
[6] = Selectivity index, ratio of IC50 for human KB cells to IC50 for chloroquine-sensitive Plasmodium falciparum FCA 20 Ghana; format: toxicity, cell-based; conditions: KB cells versus Plasmodium falciparum FCA 20 Ghana, read-out: Ratio IC50
Outline: (§3)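 SI is cytotoxicity IC50 divided by antiplasmodial IC50. Cytotoxicity was measured on cultured KB cancer cells or WI38 human fibroblasts in microplates by WST-1 tetrazolium colorimetric assay, with emetine and usambarensine as references.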

[7] = Selectivity index, ratio of IC50 for human KB cells to IC50 for chloroquine-resistant Plasmodium falciparum W2 Indochina; format: toxicity, cell-based; conditions: KB cells versus Plasmodium falciparum W2 Indochina, read-out: Ratio IC50; outline: as §3
[8] = Selectivity index, ratio of IC50 for human WI38 cells to IC50 for chloroquine-sensitive Plasmodium falciparum FCA 20 Ghana; format: toxicity, cell-based, WI-38; conditions: WI38 cells versus Plasmodium falciparum FCA 20 Ghana, read-out: Ratio IC50; outline: as §3
[9] = Selectivity index, ratio of IC50 for human WI38 cells to IC50 for chloroquine-resistant Plasmodium falciparum W2 Indochina; format: toxicity, cell-based, WI-38; conditions: WI38 cells versus Plasmodium falciparum W2 Indochina, read-out: Ratio IC50; outline: as §3

Row | Compound | IC90 (Plasmodium falciparum [1]) [µM] | IC90 (Plasmodium falciparum [2]) [µM] | IC50 (Plasmodium falciparum [3]) [µM] | IC90 (Plasmodium falciparum [3]) [µM] | IC50 (Plasmodium falciparum [4]) [µM] | IC90 (Plasmodium falciparum [4]) [µM] | IC50 (KB) [µM] | IC50 [5] [µM] | selectivity ratio [6] | selectivity ratio [7] | selectivity ratio [8] | selectivity ratio [9] | IC50 (Plasmodium falciparum [1]) [µM]
1 | C/C=C1/CN2[C@@H](C3=C[C@@H]4[C@@H]5N(C3=O)c3ccccc3[C@@]53CCN5C/C(=C/CO)[C@@H]4C[C@H]53)C[C@@]34c5ccccc5N5C(=O)CC=C([C@H]1C[C@H]23)[C@H]54 | 4.35 | 1.35 | 1.26 | 5.35 | 0.431 | 1.64 | 16.2 | 16.8 | 19.1 | 116 | 19.8 | 120 | 
2 | CCN(CC)CCCC(C)Nc1ccnc2cc(Cl)ccc12 (stereo unspecified) [CHLOROQUINE] | 0.119 | 1.75 |  | 0.063 |  | 1.54 |  |  |  |  |  |  | 
3 | CC[C@H]1CN2CCc3cc(OC)c(OC)cc3[C@@H]2C[C@@H]1C[C@H]1NCCc2cc(OC)c(OC)cc21 [EMETINE] |  |  |  |  |  |  | 0.056 |  |  |  |  |  | 
4 | C/C=C1/CN2[C@@H](C3=C[C@@H]4[C@@H]5N(C3=O)c3ccccc3[C@@]53CCN5C/C(=C/C)[C@@H]4C[C@H]53)C[C@@]34c5ccccc5N5C(=O)CC=C([C@H]1C[C@H]23)[C@H]54 [ISOSUNGUCINE] | 7.06 | 1.72 |  |  |  |  | 9 | 9.2 | 6.8 | 34 | 7 | 34.7 | 
5 | OC(c1cc(C(F)(F)F)nc2c(C(F)(F)F)cccc12)C1CCCCN1 (stereo unspecified) [MEFLOQUINE] |  |  |  | 0.354 | 0.002 | 0.006 |  |  |  |  |  |  | 
6 | C=C[C@H]1CN2CC[C@H]1C[C@H]2[C@H](O)c1ccnc2ccc(OC)cc12 [QUININE] | 1.91 | 1.72 |  |  |  |  |  |  |  |  |  |  | 
7 | C/C=C1/CN2[C@@H]([C@@H]3C(=O)N4c5ccccc5[C@@]56CCN7CC8=CCO[C@@H]3[C@@H]([C@H]45)[C@H]8C[C@H]76)C[C@@]34c5ccccc5N5C(=O)CC=C([C@H]1C[C@H]23)[C@H]54 [STRYCHNOGUCINE A] | 6.98 |  | 4.81 | 9.54 | 3.2 | 9.4 |  |  |  |  |  |  | 2.31
8 | O=C1C[C@@H]2OCC=C3CN4[C@@H](C5=C[C@@H]6[C@@H]7N(C5=O)c5ccccc5[C@@]75CCN7C/C(=C/CO)[C@@H]6C[C@H]75)C[C@]56c7ccccc7N1[C@H]5[C@@H]2[C@H]3C[C@H]46 [STRYCHNOGUCINE B] | 3.79 |  | 0.51 | 3.23 | 0.202 | 1.15 | > 15 | 15.5 | > 24.3 | > 176 | 25.1 | 182 | 
9 | C/C=C1/CN2CC[C@]34c5ccccc5N5C(=O)C([C@H]6C[C@]78c9ccccc9N9C(=O)C=C[C@@H]([C@H]97)[C@H]7C[C@@H]8N6C/C7=C/C)=C[C@H]([C@H]53)[C@H]1C[C@H]24 [SUNGUCINE] | 26.3 | 33.1 |  |  |  |  | 6.2 | 6 | 0.8 | 0.6 | 0.8 | 0.6 | 
10 | C/C=C1/CN2CCc3c([nH]c4ccccc34)[C@@H]2C[C@@H]1Cc1nccc2c1[nH]c1ccccc12 [USAMBARENSINE] |  |  |  |  |  |  | 9.7 | 4.62 | 14.8 | 36.6 | 3.1 | 7.8 | 
